Screening data deposited in PubChem BioAssay by Broad Institute.
CAL PDZ FP-1: CAL PDZ (human) peptide binding inhibition; Q9HD26; purified CAL PDZ, TMR-peptide fluorescence polarization, 1 h; inhibition, % at 24.9 µM; hit rate 0.92% among 300,000; AID 602252;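 active = mean inhibition of at least 30% with at least half of replicates also reaching 30%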;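 note: 0% = DMSO neutral control and 100% = excess unlabeled competitor peptide PRC23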
dFosB act: activators of mouse delta FosB homodimer; P13346; purified delta FosB, TAMRA-CDK5 oligo fluorescence polarization; percent of positive-control signal above neutral wells; activation, % at 25 µM; hit rate 0.99% among 340,000; AID 493131;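 active = mean activation above about 17%, with every replicate also reaching it, limit read from the data, passing the limit was not always enough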
Target sequence (P13346 whole entry, looked up): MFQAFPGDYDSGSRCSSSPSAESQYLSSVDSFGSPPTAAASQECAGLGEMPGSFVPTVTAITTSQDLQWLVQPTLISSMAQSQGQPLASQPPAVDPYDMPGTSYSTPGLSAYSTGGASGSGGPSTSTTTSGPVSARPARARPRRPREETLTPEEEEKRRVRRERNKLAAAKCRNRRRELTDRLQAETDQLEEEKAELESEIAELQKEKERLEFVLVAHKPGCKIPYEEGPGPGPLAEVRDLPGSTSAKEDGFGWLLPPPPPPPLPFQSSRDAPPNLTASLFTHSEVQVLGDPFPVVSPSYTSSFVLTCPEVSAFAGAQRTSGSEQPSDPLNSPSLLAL
C2C12 statin: suppressors of simvastatin-induced myotoxicity in C2C12 myotubes; ATP luminescence, 48 h; scaled: DMSO 0, geranylgeraniol control 100; rescue of ATP level, % at 7.49 µM; hit rate 0.78% among 330,000; AID 602340;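 active = mean ATP rescue above about 67%, or every replicate alone reaching that limit, limit read from the data, passing the limit was not always enough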;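 note: myotubes were challenged with 10 µM simvastatin during compound exposure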
CAL PDZ FP-2: human CAL PDZ-peptide interaction inhibition; Q9HD26; purified CAL PDZ, TMR-peptide fluorescence polarization, 1 h; inhibition, % at 20 µM; hit rate 0.02% among 330,000; AID 504414;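 active = highest replicate inhibition of at least 40%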;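 note: plate controls were DMSO neutral control wells for no effect and unlabeled competitor peptide control wells for full effect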
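Assay system – tagged CAL PDZ protein CerCALP, purified · Timing – 1 h at RT · Compound – single point, 20 µM · Measured by – fluorescence polarization from S- and P-plane intensities, G-factor corrected · Evaluation – inhibition from polarization loss · Probe or stimulus – TMR reporter peptide T*-PRC34 · Buffer or medium – pH 7.4 phosphate-saline buffer, reducing agent, detergent, IgG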
S100A4 MyoIIA: inhibitors of human S100A4 binding to myosin IIA peptide. hit rate 0.14% among 360,000. P26447. inhibition, % at 10.7 µM. S100A4/TAMRA-MyoIIA peptide fluorescence polarization. AID 652163;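 active = mean inhibition of at least 70% across replicates, with every replicate also reaching that level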
Target sequence (P26447 whole entry, looked up): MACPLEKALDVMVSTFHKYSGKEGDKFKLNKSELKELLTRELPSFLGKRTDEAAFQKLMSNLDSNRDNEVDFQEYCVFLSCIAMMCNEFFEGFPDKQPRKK
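incubation = readout 5 min after mixing, signal stable up to 60 min | system = S100A4 monomer protein | buffer or medium = HEPES pH 7.2 with CaCl2, KCl, NaCl, DTT, Triton | benchmarks = neutral control DMSO, positive control TFP | also added = fluorescent myosin IIA peptide, 5 nM | compound dosing = one concentration per compound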
CDK5 p35 inh: blocks human CDK5/p35 kinase activity | Recombinant CDK5/p35, ADP-Glo luminescence, 60 min | inhibition, % at 10 µM | Q00535+Q15078 | hit rate 0.01% among 330,000 | AID 488839;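 active = highest replicate inhibition of at least 50% and at least 75% of replicates reaching 50%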;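 note: plate controls were DMSO neutral control for no effect and GW8510 at 10 µM for full effect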
* hit, by the source's call; / = not tested or not shown. This is a sample that favours compounds with a hit; in the whole collection about 2% have one here.

SMILES	CAL PDZ FP-1	dFosB act	C2C12 statin	CAL PDZ FP-2	S100A4 MyoIIA	CDK5 p35 inh
CSCCC(NC(=O)COc1cccc2ccccc12)C(=O)O (stereo not given)	70*	1	13	0	-3	-1
S=C(c1ccc(-c2ccccc2Cl)o1)N1CCOCC1	0	-9	78*	-2	/	0
COc1ccc(N2CCN(C(=S)NCc3ccc(C)cc3)CC2)cc1	32*	9	9	0	-1	0
CCCCNC(=S)Nc1ccc2nc(N3CCN(CC)CC3)cc(C)c2c1	-1	-5	-4	1	2	1
COc1ccccc1-n1nnnc1SCC(=O)Nc1ccccn1	-2	1	72*	-1	/	-2
OCCNCc1cccc(-c2ccccc2)c1O	1	-2	100*	0	-4	-1
O=C(O)CN1C(=O)/C(=C/c2ccc(N3CCCCC3)o2)SC1=S	3	86*	1	0	11	7
OCCC#Cc1ccc(CN2CCN(C3CCCCC3)C(CCO)C2)cc1 (stereo not given)	5	-7	/	0	-2	0
COc1c(F)c(F)c(C(=O)Nc2ccc(-c3nc4ccccc4[nH]3)cc2)c(F)c1F	-4	12	-69	0	1	-5
COc1ccccc1CN1CCNC(=O)C1CC(=O)NCc1c(C)n[nH]c1C (stereo not given)	51*	-8	/	/	-7	-2
O=C(/C=C/c1ccccc1)NCc1ccc2c(c1)OCO2	-1	0	23	-1	-3	0
COc1ccc(S(=O)(=O)Nc2cc(C(=O)NCCC(C)C)ccc2N2CCOCC2)cc1	-2	-10	93*	-1	/	-2
CCC(=O)NCCn1c(C)cc2ccccc21	/	-11	-11	0	/	0
CCCNS(=O)(=O)c1ccc(OCC(=O)OC)cc1	4	2	130*	0	/	0
Cc1ccc(CN(C(=O)c2ccco2)C(C(=O)NC2CCCC2)c2ccc(N3CCOCC3)cc2)cc1 (stereo not given)	2	-8	119*	-2	/	1
C[C@H](CO)N1C[C@H](C)[C@H](CN(C)Cc2ccccc2)Oc2c(NC(=O)CCCCCC(=O)Nc3ccccc3N)cccc2C1=O	/	/	/	/	108*	/
O=C(Nc1ccc(F)cc1)c1ccccc1Oc1ccc(C(F)(F)F)cc1[N+](=O)[O-]	-1	-3	/	0	/	-2
COc1ccc(-c2nc(N)ncc2-c2ccc(OC)c(OC)c2)c(O)c1	59*	-6	2	/	-3	3
C[C@@H]1CN([C@H](C)CO)C(=O)c2cc(NS(=O)(=O)c3cccs3)ccc2O[C@@H](C)CCCCO[C@@H]1CN(C)Cc1ccc(C(F)(F)F)cc1	/	/	92*	/	-31	/
Nc1c(C(=O)NCc2ccco2)nnn1CC(=O)Nc1ccc2c(c1)OCO2	/	-1	3	-2	-10	0
Cc1cccc(NC(=O)CSc2nc(N)c(NC(=O)c3cccs3)c(=O)[nH]2)c1	/	-1	-2	-1	1	1
O=C(O)CCCCCN1C(=O)CCC1=O	45*	-6	13	/	/	2
O=C(CCS(=O)(=O)c1ccc2c(c1)NC(=O)CO2)NCCc1ccccc1	/	2	4	-1	-1	-1
Cn1c(/N=C/c2c(O)ccc3ccccc23)nc2ccccc21	2	-2	75*	0	/	1
CN(CC(=O)NCCc1ccc(F)cc1)Cc1ccccc1	-1	-7	2	-4	-1	1
SMILES	CAL PDZ FP-1	dFosB act	C2C12 statin	CAL PDZ FP-2	S100A4 MyoIIA	CDK5 p35 inh
COC(=O)c1ccc(CSc2nnc(CNC(=O)c3ccc(OC)cc3)o2)o1	-4	-1	-2	-3	/	0
COc1ccc(-c2ncncc2-c2ccc(OC)c(OC)c2)c(O)c1	-6	-1	12	/	4	3
CC(C)CNC(=O)C1(C)CCCN1C(=O)Cc1cccc2ccccc12 (stereo not given)	/	/	8	/	-6	/
COc1cc(NC(=O)Cc2cccc3ccccc23)c(C(=O)O)cc1OC	1	-5	83*	-1	-3	-1
COc1cc(OC)cc(C(=O)Nc2ccc3nc4n(c(=O)c3c2)CCCC4)c1	0	-19	-39	0	-5	1
C[C@H]1CN([C@@H](C)CO)S(=O)(=O)c2ccc(C#CC3CC3)cc2O[C@H]1CN(C)C(=O)Nc1cc(F)ccc1F	/	/	90*	/	/	/
CCOC(=O)c1c(NC(=O)CSc2ncn[nH]2)sc(C)c1C	-3	-8	2	/	/	0
CCN(CC)C(=O)CSc1nc2sc(C)c(C)c2c(=O)[nH]1	-10	-16	-1	-2	/	2
C[C@@H]1CC=C[C@H]2[C@H]1C(=O)N(Cc1ccccc1)[C@H]2c1ccc2ccccc2c1/C=C/c1ccccc1	0	3	9	-1	-1	-1
O=C(O)c1cccc(NC(=O)c2cccc(S(=O)(=O)Nc3cccc([N+](=O)[O-])c3)c2)c1	96*	6	7	-2	-3	0
O=C(COC(=O)c1cccc(OC(F)F)c1)NC1CCCC1	42*	-7	4	/	-3	2
N#Cc1ccc(OCC(=O)Nc2cc(S(=O)(=O)N3CCOCC3)ccc2N2CCOCC2)cc1	-2	-2	/	-1	-13	-1
Cc1ccnc2nc(C(=O)OCCOc3ccc(Cl)cc3)nn12	-1	-5	/	-1	-4	3
C[C@@H]1CCCCO[C@@H](CN(C)C(=O)C2CCCCC2)[C@@H](C)CN([C@H](C)CO)C(=O)c2cc(NC(=O)Nc3cccc4ccccc34)ccc2O1	/	/	/	/	108*	/
COc1ccc(S(=O)(=O)Nc2ccc3c(c2)C(=O)N([C@H](C)CO)C[C@H](C)[C@H](CN(C)C(=O)Nc2ccccc2)OCCCC[C@H](C)O3)cc1	/	/	11	/	108*	/
O=C(COc1ccc(/C=C2/NC(=O)NC2=O)cc1)Nc1ccc(F)cc1	-1	40*	6	-2	0	-3
Cc1ccc(C2/C(=C(\O)c3cnn(-c4ccccc4)c3C)C(=O)C(=O)N2CCN(C)C)o1 (stereo not given)	-6	-2	0	0	/	1
CCOC(=O)N1CCN(S(=O)(=O)c2ccc(C(=O)N(CCCN(C)C)c3nc4c(F)cc(F)cc4s3)cc2)CC1	/	1	5	-1	-3	1
